In ChEMBL document CHEMBL1154734, “Small-sized human immunodeficiency virus type-1 protease inhibitors containing allophenylnorstatine to explore the S2' pocket” (J Med Chem, 2009):
≈ marks a conversion by molar mass, not a printed value.

Assays:
[1] = system: Human immunodeficiency virus 1; assay: Ratio of EC50 for HIV1 3B infected in human MT4 cells in presence of 50% human serum to EC50 for HIV1 3B infected in human MT4 cells in absence of human serum; format: functional
[2] = system: Human immunodeficiency virus 1; assay: Antiviral activity against HIV1 3B infected in human MT4 cells assessed as inhibition of virus-induced cytopathic effect after 5 days by MTT assay in presence of 50% human serum; format: functional, organism-based; details: Human immunodeficiency virus 1, 3B, MT4, 120 h
Summary of the method: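 MT-4 cells were infected with wild-type HIV-1 (IIIB or pNL4-3) in the presence of 50% human serum. Compound was added at several concentrations from a 1% DMSO solution, and cells were incubated 5 days at 37 °C in triplicate. Cytopathic effect reduction was read by MTT optical density, and EC50 was derived from a median-effect equation fit.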

[3] = biological target: Protease (Human immunodeficiency virus 1) (UniProt Q9YQ12); assay: Inhibition of HIV1 recombinant protease at 50 nM after 15 mins by fluorescence assay
Sequence of Protease (Human immunodeficiency virus 1) (Q9YQ12 as listed by the source): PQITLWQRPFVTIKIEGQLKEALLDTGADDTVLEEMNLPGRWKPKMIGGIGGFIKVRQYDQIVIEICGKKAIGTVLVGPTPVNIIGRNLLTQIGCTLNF
Summary of the method: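 Recombinant HIV-1 protease was assayed in MES–NaOH pH 5.5 with DTT, EDTA and NaCl, with inhibitor at 50 nM final (500 nM DMSO stock). The substrate was H-Lys-Ala-Arg-Val-Tyr-Phe(p-NO2)-Glu-Ala-Nle-NH2, and the reaction ran 15 min at 37 °C. It was stopped with 1 N HCl. The N-terminal fragment was quantified by RP-HPLC with fluorescence at ex 275/em 305 nm.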

[4] = system: Human immunodeficiency virus 1; assay: Antiviral activity against HIV1 3B infected in human MT4 cells assessed as inhibition of virus-induced cytopathic effect after 5 days by MTT assay in absence of human serum; format: functional, organism-based; details: Human immunodeficiency virus 1, 3B, MT4, 120 h
Summary of the method: (§1)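 HIV-1 (IIIB or pNL4-3) inoculated into MT-4 cells. Cultures were treated with an equal volume of a 1% DMSO solution of compound at several concentrations plus 10% fetal bovine serum, then incubated 5 days at 37 °C in CO2, in triplicate. After MTT, optical density gave the percent cytopathic effect reduction. EC50 was fitted to a median-effect equation.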

[5] = Aqueous solubility in 0.1% TFA after 30 mins by RP-HPLC analysis; format: physicochemical; details: 0.1% TFA in water
[6] = system: Human immunodeficiency virus 1; assay: Antiviral activity against indinavir-resistant HIV1 harboring L10R/M46I/L63P/V82T/I84V mutant protease infected in human MT4 cells assessed as inhibition of virus-induced cytopathic effect after 5 days by MTT assay; format: functional, organism-based; details: Human immunodeficiency virus 1, MT4, 120 h
Summary of the method: (§2)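 MT-4 cells inoculated with HIV-1 wild-type pNL4-3 or indinavir-resistant IND-R, then given an equal volume of compound in 1% DMSO at several concentrations with 10% fetal bovine serum. Incubated 5 days at 37 °C in CO2, in triplicate. MTT read-out by optical density gave percent cytopathic-effect reduction; EC50 was fitted to a median-effect equation.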

[7] = system: Human immunodeficiency virus 1; assay: Fold resistance, ratio of EC50 for indinavir-resistant HIV1 harboring L10R/M46I/L63P/V82T/I84V mutant protease infected in human MT4 cells to EC50 for HIV1 pNL4-3 infected in human MT4 cells; format: functional; summary of the method: as §2
[8] = system: Human immunodeficiency virus 1; assay: Antiviral activity against HIV1 pNL4-3 infected in human MT4 cells assessed as inhibition of virus-induced cytopathic effect after 5 days by MTT assay; format: functional, organism-based; details: Human immunodeficiency virus 1, pNL4-3, MT4, 120 h; summary of the method: as §1
[9] = system: Human immunodeficiency virus 1; assay: Antiviral activity against HIV1 3B infected in human MT4 cells assessed as inhibition of virus-induced cytopathic effect after 5 days by MTT assay; format: functional, organism-based; details: Human immunodeficiency virus 1, 3B, MT4, 120 h; summary of the method: as §1

inhibition [3] | SMILES | Ratio EC50 [1] | EC50 [2] | EC50 [4] | solubility at 0.5 h [5] | EC50 [6] | Ratio EC50 [7] | EC50 [8] | EC50 [9]
91% | Cc1cccc(C)c1OCC(=O)N[C@@H](Cc1ccccc1)[C@H](O)C(=O)N1CSC(C)(C)[C@H]1C(=O)NC(C)(C)C |  | 4500 nM | 1290 nM |  |  |  |  | 
85% | Cc1ccccc1CNC(=O)[C@H]1N(C(=O)[C@@H](O)[C@H](Cc2ccccc2)NC(=O)COc2c(C)cc(N(C)C)cc2C)CSC1(C)C | 5.1 | 3900 nM | 758 nM | 3830 µg/mL (≈ 5.92 mM) |  |  |  | 
91% | Cc1cc(N)cc(C)c1OCC(=O)N[C@@H](Cc1ccccc1)[C@H](O)C(=O)N1CSC(C)(C)[C@H]1C(=O)NC/C=C\CO | 2.3 | 433 nM | 184 nM | 9320 µg/mL (≈ 15.9 mM) |  |  |  | 
85% | CNc1cc(C)c(OCC(=O)N[C@@H](Cc2ccccc2)[C@H](O)C(=O)N2CSC(C)(C)[C@H]2C(=O)NCc2ccccc2C)c(C)c1 | 2.9 | 560 nM | 191 nM | 2990 µg/mL (≈ 4.72 mM) |  |  |  | 
76% | Cc1c(O)cccc1C(=O)N[C@@H](Cc1ccccc1)[C@H](O)C(=O)N1CSC(C)(C)[C@H]1C(=O)NC1CCCCCC1 |  |  |  |  |  |  |  | 332 nM
52% | Cc1c(O)cccc1C(=O)N[C@@H](Cc1ccccc1)[C@H](O)C(=O)N1CSC(C)(C)[C@H]1C(=O)N[C@H](C)c1ccccc1 |  |  |  |  |  |  |  | 617 nM
97% | Cc1c(O)cccc1C(=O)N[C@@H](Cc1ccccc1)[C@H](O)C(=O)N1CSC(C)(C)[C@H]1C(=O)N[C@H]1CCc2ccccc21 |  |  |  |  |  |  |  | 73 nM
94% | Cc1c(O)cccc1C(=O)N[C@@H](Cc1ccccc1)[C@H](O)C(=O)N1CSC(C)(C)[C@H]1C(=O)NC/C=C\CO |  |  |  |  |  |  |  | 1200 nM

The next lines start with the compound.

SMILES | inhibition [3] | Ratio EC50 [1] | EC50 [2] | EC50 [4] | solubility at 0.5 h [5] | EC50 [6] | Ratio EC50 [7] | EC50 [8] | EC50 [9]
Cc1cc(N)cc(C)c1OCC(=O)N[C@@H](Cc1ccccc1)[C@H](O)C(=O)N1CSC(C)(C)[C@H]1C(=O)NCc1c(Cl)cccc1Cl | 95% | 4.1 | 648 nM | 158 nM | 1180 µg/mL (≈ 1.75 mM) |  |  |  | 
C=CCNC(=O)[C@H]1N(C(=O)[C@@H](O)[C@H](Cc2ccccc2)NC(=O)COc2c(C)cc(N)cc2C)CSC1(C)C | 91% | 4.3 | 284 nM | 66 nM | 12800 µg/mL (≈ 23.1 mM) | 470 nM | 8.7 | 54 nM | 
Cc1c(O)cccc1C(=O)N[C@@H](Cc1ccccc1)[C@H](O)C(=O)N1CSC(C)(C)[C@H]1C(=O)N[C@H]1c2ccccc2C[C@H]1O | 92% |  |  |  |  |  |  |  | 100 nM
Cc1ccccc1CNC(=O)[C@H]1N(C(=O)[C@@H](O)[C@H](Cc2ccccc2)NC(=O)COc2c(C)cc(N)cc2C)CSC1(C)C | 98% | 3 | 249 nM | 83 nM | 2640 µg/mL (≈ 4.27 mM) | 568 nM | 5.5 | 103 nM | 
Cc1c(O)cccc1C(=O)N[C@@H](Cc1ccccc1)[C@H](O)C(=O)N1CSC(C)(C)[C@H]1C(=O)N[C@@H]1CCc2ccccc21 | 91% |  |  |  |  |  |  |  | 353 nM
Cc1cc(N)cc(C)c1OCC(=O)N[C@@H](Cc1ccccc1)[C@H](O)C(=O)N1CSC(C)(C)[C@H]1C(=O)NC1CCCC1 | 90% | 5 | 1900 nM | 373 nM | 7480 µg/mL (≈ 12.8 mM) | 3010 nM | 4.9 | 620 nM | 
C#CCNC(=O)[C@H]1N(C(=O)[C@@H](O)[C@H](Cc2ccccc2)NC(=O)c2cccc(O)c2C)CSC1(C)C | 90% |  |  |  |  | 1930 nM | 3.5 | 558 nM | 110 nM
Cc1cccc(C)c1OCC(=O)N[C@@H](Cc1ccccc1)[C@@H](O)C[C@H](Cc1ccccc1)NC(=O)[C@H](C(C)C)N1CCCNC1=O [LOPINAVIR] |  |  |  |  |  | 385 nM | 24 | 16 nM | 30 nM
Cc1cc(N)cc(C)c1OCC(=O)N[C@@H](Cc1ccccc1)[C@H](O)C(=O)N1CSC(C)(C)[C@H]1C(=O)NC(C)(C)C | 92% | 4.5 | 601 nM | 132 nM | 6020 µg/mL (≈ 10.5 mM) | 2030 nM | 7.3 | 280 nM | 
Cc1cccc(C)c1CNC(=O)[C@H]1N(C(=O)[C@@H](O)[C@H](Cc2ccccc2)NC(=O)COc2c(C)cc(N)cc2C)CSC1(C)C | 99% | 3.6 | 150 nM | 41 nM | 1250 µg/mL (≈ 1.98 mM) | 409 nM | 3.4 | 122 nM | 
CCCNC(=O)[C@H]1N(C(=O)[C@@H](O)[C@H](Cc2ccccc2)NC(=O)c2cccc(O)c2C)CSC1(C)C | 88% |  |  |  |  |  |  |  | 91 nM
C=CCNC(=O)[C@H]1N(C(=O)[C@@H](O)[C@H](Cc2ccccc2)NC(=O)c2cccc(O)c2C)CSC1(C)C | 93% |  |  |  |  | 173 nM | 1.2 | 141 nM | 123 nM
Cc1c(O)cccc1C(=O)N[C@@H](Cc1ccccc1)[C@H](O)C(=O)N1CSC(C)(C)[C@H]1C(=O)NC1CCCC1 | 94% |  |  |  |  | 2200 nM | 7.6 | 290 nM | 125 nM
Cc1cc(N)cc(C)c1OCC(=O)N[C@@H](Cc1ccccc1)[C@H](O)C(=O)N1CSC(C)(C)[C@H]1C(=O)N[C@H]1c2ccccc2C[C@H]1O |  | 4.2 | 1500 nM | 357 nM | 3740 µg/mL (≈ 5.78 mM) | 1420 nM | 3.2 | 450 nM | 
Cc1c(O)cccc1C(=O)N[C@@H](Cc1ccccc1)[C@H](O)C(=O)N1CSC(C)(C)[C@H]1C(=O)NC1CCCCC1 | 86% |  |  |  |  | 1730 nM | 7.2 | 240 nM | 207 nM
Cc1c(O)cccc1C(=O)N[C@@H](Cc1ccccc1)[C@H](O)C(=O)N1CSC(C)(C)[C@H]1C(=O)N[C@@H]1c2ccccc2C[C@@H]1O | 66% |  |  |  |  |  |  |  | 550 nM
CCNC(=O)[C@H]1N(C(=O)[C@@H](O)[C@H](Cc2ccccc2)NC(=O)c2cccc(O)c2C)CSC1(C)C | 64% |  |  |  |  |  |  |  | 182 nM
Cc1c(O)cccc1C(=O)N[C@@H](Cc1ccccc1)[C@H](O)C(=O)N1CSC(C)(C)[C@H]1C(=O)NC1CCC1 | 65% |  |  |  |  |  |  |  | 119 nM
